Experimental data pooled from the literature.
Technique: competition with immobilised ligand
RPS6KA4 C-terminal kinase domain: Ribosomal protein S6 kinase alpha-4, C-terminal kinase domain (RPS6KA4, Homo sapiens, UniProt O75676)
RPS6KA4 N-terminal kinase domain: Ribosomal protein S6 kinase alpha-4, N-terminal kinase domain (RPS6KA4, Homo sapiens, UniProt O75676)

Compound	target	test	setting	remaining binding
Cc1cnn2ncc(-c3ccnc(N(C)C)n3)c2c1	RPS6KA4 C-terminal kinase domain	binding	1 µM	62%
CS(=O)(=O)NCC[C@H](NC(=O)c1cncc2c1cnn2-c1ccc(F)cc1)c1ccnc(S(C)(=O)=O)c1	RPS6KA4 N-terminal kinase domain	cell-free assay	1 µM	85%
O=C(c1ccc(Nc2nccc(-c3cc4ccccc4s3)n2)cc1)N1CCC(N2CCCC2)CC1	RPS6KA4 N-terminal kinase domain	binding	1 µM	100%
C[C@@H](c1ccc(-n2cnc3c(N)ncnc32)cc1)N1CCc2nn(C)c(Cc3ccccc3)c2C1=O	RPS6KA4 N-terminal kinase domain	binding	0.1 µM	84%
CSc1cccnc1N1CCN(Cc2nc3ccccc3[nH]2)CC1	RPS6KA4 N-terminal kinase domain	cell-free assay	1 µM	94%
COc1cnc(Nc2cccc(S(N)(=O)=O)c2)nc1N1CCN(c2ccccc2)C(=O)C1	RPS6KA4 N-terminal kinase domain	binding	1 µM	100%
O=C(c1ccc(Nc2ncc(Cl)c(-c3cc4ccccc4s3)n2)cc1)N1CCC(N2CCCC2)CC1	RPS6KA4 N-terminal kinase domain	binding	1 µM	100%
CN(C(=O)c1ccccc1)c1cc(N(C)c2ccc3c(c2)CCc2ccc(C(=O)NCCN4CCOCC4)cc2C3=O)ccc1F	RPS6KA4 N-terminal kinase domain	cell-free assay	1 µM	59%
O=C(Nc1c[nH]nc1C(=O)NC1CCNCC1)c1cc(F)cc(F)c1	RPS6KA4 C-terminal kinase domain	binding	1 µM	34%
O=C(Nc1cccnn1)N1CC(C/C=C/c2cncc(Oc3ccc(C(F)(F)F)cn3)n2)C1	RPS6KA4 N-terminal kinase domain	cell-free assay	1 µM	100%
Cc1cnc(Nc2ccc(C(=O)N3CCC(N4CCCC4)CC3)cc2)nc1-c1cc2ccccc2s1	RPS6KA4 N-terminal kinase domain	binding	1 µM	100%
CNC(=O)[C@@H]1CC[C@@H](n2c(-c3ccc4cnccc4c3)nc3ccc(C(=O)NCc4cccc(C(N)=O)c4)cc32)C1	RPS6KA4 N-terminal kinase domain	binding	1 µM	100%
CN(C)c1nccc(-c2cnc3ncccn23)n1	RPS6KA4 C-terminal kinase domain	binding	1 µM	62%
COc1ccc2c(c1)O[C@@H](c1ccc(OC)c(OC)c1)C[C@H]2NC(=O)C1(c2ccc3c(c2)OC(F)(F)O3)CC1	RPS6KA4 C-terminal kinase domain	cell-free assay	1 µM	81%
COc1ccnn2ncc(-c3ccnc(N(C)C)n3)c12	RPS6KA4 N-terminal kinase domain	binding	1 µM	97%
FC(F)(F)Oc1cccc(-c2cnc3ccc(-c4ccncc4)nn23)c1	RPS6KA4 C-terminal kinase domain	binding	5 µM	87%
C[C@H]1CCN(c2nccc(-c3cnn4ncccc34)n2)C1	RPS6KA4 C-terminal kinase domain	binding	1 µM	56%

Compound	target	test	setting	remaining binding
COc1ncc2cc3ccccc3nc2c1C#N	RPS6KA4 C-terminal kinase domain	cell-free assay	5 µM	58%
CNCc1ccccc1-c1csc([C@@H](C)Nc2nc(C)nc3cc(OC)c(OC)cc23)c1	RPS6KA4 N-terminal kinase domain	cell-free assay	1 µM	100%
F[C@@H]1CCN(c2nccc(-c3cnn4ncccc34)n2)C1	RPS6KA4 N-terminal kinase domain	binding	1 µM	90%
COc1cnc(Nc2cccc(S(N)(=O)=O)c2)nc1N1CCN(c2ccccc2)CC1	RPS6KA4 C-terminal kinase domain	binding	1 µM	89%
O=C(NCCCC1CCCCC1)c1ccc(CNC(=O)c2cnn(-c3ccccc3)c2C(F)(F)F)cc1	RPS6KA4 C-terminal kinase domain	cell-free assay	0.1 µM	90%
c1cncc(-c2cccc(Nc3nccc(NC4CCCCC4)n3)c2)c1	RPS6KA4 C-terminal kinase domain	binding	10 µM	100%
CN(c1nccc(-c2cnn3ncccc23)n1)C1CC1	RPS6KA4 C-terminal kinase domain	binding	1 µM	100%
CCN1CCN(Cc2ccc(C(=O)Nc3ccc(C)c(Oc4ccc5c(c4)CC(=O)N5)c3)cc2C(F)(F)F)CC1	RPS6KA4 C-terminal kinase domain	binding	1 µM	100%
O=C(c1ccc(Nc2ncc(Cl)c(-c3ccc(Cl)s3)n2)cc1)N1CCC(N2CCCC2)CC1	RPS6KA4 N-terminal kinase domain	binding	1 µM	100%
c1cnn2ncc(-c3ccnc(N4CCC45COC5)n3)c2c1	RPS6KA4 N-terminal kinase domain	binding	1 µM	91%
O=C(NCCCN1CCOCC1)c1ccc(Nc2ncc(Cl)c(-c3ccc(Cl)s3)n2)cc1	RPS6KA4 N-terminal kinase domain	binding	1 µM	100%
Nc1ncc2c(n1)-c1c([nH]c3ccc(C#CC4CC4)cc13)CCCC2	RPS6KA4 C-terminal kinase domain	binding	1 µM	93%
O=C(NCCCN1CCOCC1)c1ccc(Nc2nccc(-c3cc4ccccc4s3)n2)cc1	RPS6KA4 C-terminal kinase domain	binding	1 µM	19%
C[C@@]1(Cc2ccc(C#N)cc2)C(=O)N(c2cc(Cl)cc(Cl)c2)c2ncc(C(=O)NC3(c4nc(C5CCC5)no4)CC3)n21	RPS6KA4 C-terminal kinase domain	cell-free assay	1 µM	100%
C=CC(=O)N1CCC(C(=O)NCC(=O)N2CCN(c3nc(-c4cnc(N)nc4C(F)F)nc(N4CCOCC4)n3)CC2)CC1	RPS6KA4 N-terminal kinase domain	binding	1 µM	82%
O=C(NCC1CCOCC1)c1n[nH]cc1NC(=O)c1c(F)cccc1F	RPS6KA4 C-terminal kinase domain	binding	1 µM	29%
CN(CCCC(F)(F)F)c1nccc(-c2cnn3ncccc23)n1	RPS6KA4 C-terminal kinase domain	binding	1 µM	100%
